# Results from PMC7816766 (Journal of Medicinal Chemistry, 2020).
# Columns and labels:
# STAT1:STAT1 homodimers = target: T1, STAT1:STAT1 homodimers (Mus musculus, UniProt P42225); type: biochemical; details: 10 µM, MGFe probe (Fig. S6)
# T1 sequence (P42225 2-749 limits assumed): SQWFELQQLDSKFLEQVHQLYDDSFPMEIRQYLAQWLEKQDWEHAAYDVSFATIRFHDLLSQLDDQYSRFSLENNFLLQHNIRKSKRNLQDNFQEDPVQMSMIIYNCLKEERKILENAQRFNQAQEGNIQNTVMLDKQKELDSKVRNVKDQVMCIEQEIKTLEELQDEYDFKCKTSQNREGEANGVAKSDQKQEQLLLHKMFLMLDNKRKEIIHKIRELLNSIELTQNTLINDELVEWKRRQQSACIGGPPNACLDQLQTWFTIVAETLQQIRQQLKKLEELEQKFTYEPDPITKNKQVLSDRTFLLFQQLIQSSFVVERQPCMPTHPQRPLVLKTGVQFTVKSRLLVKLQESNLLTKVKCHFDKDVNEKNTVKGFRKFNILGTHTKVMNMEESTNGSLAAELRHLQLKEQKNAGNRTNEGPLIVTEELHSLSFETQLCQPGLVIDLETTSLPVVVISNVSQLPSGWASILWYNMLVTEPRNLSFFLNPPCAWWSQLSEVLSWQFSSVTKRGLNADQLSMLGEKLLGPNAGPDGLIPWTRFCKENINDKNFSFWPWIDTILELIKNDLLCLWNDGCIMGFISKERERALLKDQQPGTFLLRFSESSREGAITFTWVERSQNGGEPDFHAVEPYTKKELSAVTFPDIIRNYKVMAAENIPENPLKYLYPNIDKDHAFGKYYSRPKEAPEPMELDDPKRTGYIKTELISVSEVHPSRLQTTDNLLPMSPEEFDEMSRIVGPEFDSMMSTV
# STAT5:STAT5 homodimers = type: biochemical; details: 10 µM, MGFe probe (Fig. S6)
# MDA-MB-468 cells = test: CyQuant cell viability assay, MDA-MB-468; type: cell-based; details: Homo sapiens, MDA-MB-468, 72 h, read-out: Cell viability EC50 MDA-MB-468
# Method in brief: (§1)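 Cells in 96-well plates were treated with test compound over a range of concentrations for 72 h, then assayed with CyQuant. Viability was normalised to control as % and plotted against concentration to derive EC50. Media: MCF-10A in DMEM/F12 with 5% horse serum, EGF, insulin and hydrocortisone; other lines in DMEM with 10% heat-inactivated FBS.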
# MCF-10A cells = test: CyQuant cell viability assay, MCF-10A; type: cell-based; details: Homo sapiens, 72 h, read-out: Cell viability EC50 MCF-10A
# Method in brief: as §1
# [1] = system: MDA-MB-231 or MDA-MB-468 cells; test: Cell viability/growth of breast cancer cells harboring active STAT3; type: cell-based, human; details: at 1 μM or less
# MDA-MB-231 cells = test: Clonogenic; type: cell-based, human; details: treated once
# Method in brief: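 Cells were seeded as single-cell cultures at 250 cells per well. They were treated once the next day with test compound at 0–1 μM and cultured until large colonies were visible. Colonies were stained with crystal violet for 4 h and photographed. Data came from three independent determinations.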
# [2] = system: STAT3 DNA-binding activity in MDA-MB-468 cells; test: Constitutive STAT3 DNA-binding activity in treated breast cancer cells; type: cell-based, human
# Method in brief: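 MDA-MB-468 cells were treated with 5 μM test compound for 1–3 h; controls received 0.05% DMSO. Nuclear extracts of equal total protein were incubated with 33P-labelled hSIE probe (c-fos m67 variant) for 30 min at 30 °C. STAT3:DNA complexes were then resolved by EMSA. Results came from two to three independent determinations.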
# pY705STAT3 = test: Immunoblotting for pY705STAT3 in treated breast cancer cells; type: cell-based, human; details: 1–5 μM, 0–24 h (BBI-608 0.5–5 μM, 2–3 h)
# Method in brief: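 Controls received 0.05% DMSO. Equal-protein RIPA whole-cell lysates were immunoblotted for pY705STAT3, STAT3 and tubulin. Results came from two to three independent determinations.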
# [3] = system: EGFR, JAK2, Src, AKT and ERK1/2; test: Immunoblotting for nonspecific effects in MDA-MB-231 cells; type: cell-based, human; details: 1 or 3 μM
# [4] = system: c-Myc, VEGF, Bcl-2, survivin; test: Immunoblotting for STAT3 target gene expression in MDA-MB-231 cells; type: cell-based, human; details: 1 or 3 μM, 3–24 h
# Method in brief: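 MDA-MB-231 cells were treated with 1 or 3 μM test compound for 3–24 h; controls received 0.05% DMSO. Whole-cell lysates were prepared in RIPA buffer. Equal total protein was run on SDS-PAGE and immunoblotted for c-Myc, Bcl-2, VEGF and survivin, with tubulin as loading control. Results came from two to three independent determinations.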
# [5] = system: MDA-MB-231 and MDA-MB-468 cells; test: Induction of apoptosis, PARP cleavage by Western blotting; type: cell-based, human; details: 1 or 3 μM, 3–24 h
# [6] = system: human breast cancer cells; test: Combination treatment with docetaxel or cisplatin, CyQuant assay; type: cell-based; details: 1 μM 7g for 6 h, then 0–100 nM docetaxel or 0–20 μM cisplatin, 72 h
# Human HLM MetID study = type: in vitro ADME; details: preliminary results
# STAT3 = STAT3 (Mus musculus, UniProt P42227); type: biochemical; details: up to 10 μM
# Chain of STAT3 (P42227 2-770 limits assumed): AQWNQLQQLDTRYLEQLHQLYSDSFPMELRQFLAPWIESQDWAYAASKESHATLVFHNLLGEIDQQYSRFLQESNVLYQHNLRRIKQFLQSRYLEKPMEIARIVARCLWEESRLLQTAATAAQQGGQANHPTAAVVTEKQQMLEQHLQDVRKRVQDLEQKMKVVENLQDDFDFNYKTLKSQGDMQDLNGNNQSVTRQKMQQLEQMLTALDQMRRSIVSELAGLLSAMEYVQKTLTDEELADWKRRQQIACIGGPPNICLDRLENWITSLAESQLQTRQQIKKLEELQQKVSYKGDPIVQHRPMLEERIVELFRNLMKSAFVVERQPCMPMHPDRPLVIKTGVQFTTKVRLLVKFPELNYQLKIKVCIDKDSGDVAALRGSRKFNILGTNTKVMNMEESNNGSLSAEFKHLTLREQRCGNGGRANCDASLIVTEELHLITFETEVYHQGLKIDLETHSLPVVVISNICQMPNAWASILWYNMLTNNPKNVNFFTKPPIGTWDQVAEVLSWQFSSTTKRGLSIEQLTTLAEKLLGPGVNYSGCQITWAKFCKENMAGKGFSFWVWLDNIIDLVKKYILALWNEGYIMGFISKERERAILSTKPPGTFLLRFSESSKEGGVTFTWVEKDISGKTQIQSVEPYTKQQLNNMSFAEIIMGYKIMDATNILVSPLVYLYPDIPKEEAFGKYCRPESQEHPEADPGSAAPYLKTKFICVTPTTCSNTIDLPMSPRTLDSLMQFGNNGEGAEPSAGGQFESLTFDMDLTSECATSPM
# MCF-7 cells = test: CyQuant cell viability assay, MCF-7; type: cell-based, human
# Method in brief: as §1
smiles,measurement,setting,value
COC(=O)c1ccc(N(Cc2ccc(C3CCCCC3)cc2)C(=O)[C@H]2CCN2S(=O)(=O)c2c(F)c(F)c(F)c(F)c2F)cc1O [Compound 7a],effect on DNA-binding activity of STAT1:STAT1 homodimers,STAT1:STAT1 homodimers,minimal effect
same,effect on DNA-binding activity of STAT5:STAT5 homodimers,STAT5:STAT5 homodimers,minimal effect
same,EC50,MDA-MB-468 cells,2.5 µM
same,EC50,MCF-10A cells,4.3 µM
O=C1OCc2cc(N(Cc3ccc(C4CCCCC4)cn3)C(=O)[C@H]3CCN3S(=O)(=O)c3c(F)c(F)c(F)c(F)c3F)ccc21 [Compound 7g],"viability, anchorage-dependent and independent growth, and colony formation",[1],strongly inhibited
same,inhibition of colony formation,MDA-MB-231 cells; 0.5 μM,significant inhibition of colony formation
same,inhibition of colony formation,MDA-MB-231 cells; 1 μM,complete inhibition of colony formation
same,earliest time of inhibition of STAT3 DNA-binding activity in cells,[2]; MDA-MB-468,5 min
same,constitutive STAT3 DNA-binding activity in cells,"[2]; cells treated with 1–5 μM (BBI-608 0.5–5 μM, 2–3 h)",inhibited to variable degrees
same,pY705STAT3 in breast cancer cells,pY705STAT3,inhibited pY705STAT3 in dose- and time-dependent manner
same,"effect on tyrosine kinases EGFR, JAK2, Src, or AKT and ERK1/2",[3],no measurable effect
same,"expression of STAT3 target genes c-Myc, VEGF, Bcl-2, survivin",[4],inhibited the expression
same,PARP cleavage,[5],induced poly (ADP-ribose) polymerase (PARP) cleavage
same,response to combined treatment with docetaxel or cisplatin,[6],strong shift of the dose–response curves to the left indicative of an enhanced response
same,species found in HLM MetID study,Human HLM MetID study,both the parent compound and its hydroxy-acid metabolite
COc1ccc(S(=O)(=O)Nc2cc(-c3c(O)ccc4ccccc34)c(O)c3ccccc23)cc1 [Compound C188-9],direct effect on STAT3 activity in the DNA-binding assay/EMSA,STAT3,minimal direct effect
same,stronger activity against MCF-7 than MDA-MB-231,MCF-7 cells,2 fold
